Results from different studies.
Each line is one published result; the experiments were not run side by side. pIC50: −log10 of the molar value. Values after ≈ are worked out from the molar mass of the structure shown.

SMILES	target or system	test	system	setting	quantity	value
O=C(O[C@@H]1O[C@@H]2COC(=O)c3cc(O)c(O)c(O)c3-c3c(cc(O)c(O)c3O)C(=O)O[C@H]([C@H]1O)[C@@H]2O)c1cc(O)c(O)c(O)c1	Streptococcus gordonii	microbial killing, broth dilution			MBC	800 µg/mL (≈ 1260 µM)
CC(C)c1cccc(C(C)C)c1N=C1C(=O)N(Cc2cccc(Cl)c2)c2ccccc21	B16	cell growth or viability, MTT		48 h	pIC50	4.39
O=C1OC[C@H]2OC(O)[C@H](O)[C@@H](O)[C@@H]2OC(=O)c2cc(O)c(O)c(O)c2-c2c(O)c(O)c3oc(=O)c4c(c(O)c(O)c5oc(=O)c2c3c54)-c2c1cc(O)c(O)c2O (mixture of isomers)	Streptococcus gordonii	microbial growth, broth dilution		24 h	MIC	200 µg/mL
O=C1C(=Nc2ccccc2I)c2ccccc2N1Cc1ccc([N+](=O)[O-])cc1	B16	cell growth or viability, MTT		48 h	pIC50	6.57
CCCCCCC#Cc1cncc(-c2nnc(SCc3ccc(Cl)cc3)n2CCCN)c1	Acinetobacter baumannii	microbial growth, broth dilution	ATCC17978		MIC	16 µg/mL (≈ 34.2 µM)
O=C1O[C@H]2[C@@H]3OC(=O)c4cc(O)c(O)c(O)c4-c4c(O)c(O)c5oc(=O)c6c(c(O)c(O)c7oc(=O)c4c5c76)-c4c(cc(O)c(O)c4O)C(=O)OC[C@H]3OC(O)[C@@H]2OC(=O)c2cc(O)c(O)c(O)c2-c2c1cc(O)c(O)c2O (mixture of isomers)	Streptococcus gordonii	microbial growth, disc diffusion		500 µg/disc	inhibition zone	14.2 mm
C[C@@H](O)[C@H]1C(=O)N2C(C(=O)O)=C(S[C@@H]3CN[C@H](C(=O)N(C)C)C3)[C@H](C)[C@H]12	Acinetobacter baumannii	microbial growth, broth dilution	ATCCBAA1605		MIC	16 µg/mL (≈ 41.7 µM)
Cc1n[nH]c2ccc3nc(-c4ccc(C(=O)NCCN(C)C)cc4)c4c(c3c12)CCCCC4	G-361	cell growth or viability		72 h	GI50	> 10 µM
Cc1cccc(N=C2C(=O)Nc3ccccc32)c1	B16	cell growth or viability, MTT		48 h	pIC50	4.29
Cc1n[nH]c2ccc3nc(-c4ccc(C(=O)NCCN(C)C)cc4)c4c(c3c12)CCCC4	G-361	cell growth or viability		72 h	GI50	3.49 µM
C[C@@H](O)[C@H]1C(=O)N2C(C(=O)O)=C(SCCN=CN)C[C@H]12	Acinetobacter baumannii	microbial growth, broth dilution	ATCCBAA1605		MIC	> 64 µg/mL
FC(F)(F)c1ccc(-c2cc(CNc3cccc4cccnc34)on2)cc1	Z-138	cell growth or viability, MTS		72 h	pIC50	4.07
O=c1oc2c(O)c(O)cc3c(=O)oc4c(O)c(O)cc1c4c23	Streptococcus gordonii	microbial killing, broth dilution			MBC	400 µg/mL (≈ 1320 µM)
CNC(C)C1CCC(N)C(OC2C(N)CC(N)C(OC3OCC(C)(O)C(NC)C3O)C2O)O1 (stereo not drawn)	Acinetobacter baumannii	microbial growth, broth dilution	ATCC19606		MIC	16 µg/mL (≈ 33.5 µM)
COc1cc(N=C2C(=O)Nc3ccccc32)cc(OC)c1	B16	cell growth or viability, MTT		48 h	pIC50	5.52
CO/N=C(\C(=O)N[C@@H]1C(=O)N2C(C(=O)O)=CCS[C@H]12)c1csc(N)n1	Acinetobacter baumannii	microbial growth, broth dilution	ATCC19606		MIC	16 µg/mL (≈ 41.7 µM)
O=C1C(=Nc2ccc(Cl)cc2)c2ccccc2N1Cc1ccc(Br)cc1	B16	cell growth or viability, MTT		48 h	pIC50	4.85
C[C@H]1[C@H](NC(=O)/C(=N\OC(C)(C)C(=O)O)c2csc(N)n2)C(=O)N1S(=O)(=O)O	Acinetobacter baumannii	microbial growth, broth dilution	ATCCBAA1605		MIC	> 64 µg/mL
Cc1cccc(N=C2C(=O)N(Cc3ccc(Br)cc3)c3ccccc32)c1	B16	cell growth or viability, MTT		48 h	pIC50	5.16
CN(C)[C@@H]1C(O)=C(C(N)=O)C(=O)[C@@]2(O)C(O)=C3C(=O)c4c(O)cccc4[C@@](C)(O)[C@H]3C[C@@H]12	Acinetobacter baumannii	microbial growth, broth dilution	ATCCBAA1605		MIC	> 64 µg/mL
O=C1C(=Nc2ccc(Cl)cc2)c2ccccc2N1Cc1ccc([N+](=O)[O-])cc1	B16	cell growth or viability, MTT		48 h	pIC50	6.24
C[C@@H]1O[C@@H](OC[C@H]2O[C@@H](Oc3c(-c4ccc(O)c(O)c4)oc4cc(O)cc(O)c4c3=O)[C@H](O)[C@@H](O)[C@@H]2O)[C@H](O)[C@H](O)[C@H]1O	Streptococcus gordonii	microbial killing, broth dilution			MBC	400 µg/mL (≈ 655 µM)
Cc1cccc(N=C2C(=O)N(Cc3ccccc3)c3ccccc32)c1	B16	cell growth or viability, MTT		48 h	pIC50	5.97
Oc1cc(O)c2c(c1)O[C@H](c1cc(O)c(O)c(O)c1)[C@@H](O)C2	Streptococcus gordonii	microbial killing, broth dilution			MBC	100 µg/mL (≈ 327 µM)
